Holding throughout (type): functional, organism-based
The subject of assay [1] is Rattus norvegicus. As to the kind of experiment: Serum concentration at 60 min after iv administration in bile duct cannulated rat. In a few lines:
(§1)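 Anesthetized, bile duct cannulated rats given peptide by tail vein injection, 1 mg kg⁻¹ or the molar equivalent, in 3 mM citric acid/saline vehicle. Blood taken from the orbital sinus at 5 and 60 min. Serum inhibitor concentration measured by renin enzyme activity assay. Percent of recovered dose in bile and urine determined over the 3-h study period. Means, n = 4.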

The subject of assay [2] is Rattus norvegicus. The assay can be described thus: Serum concentration at 5 min after iv administration in bile duct cannulated rat. The procedure, abridged: as §1
The species entered for assay [3] is Rattus norvegicus. As to the kind of experiment: Compound was tested for the urinary recovery dose in rats. Particulars: Urine. The procedure, abridged: as §1
The species named for assay [4] is Rattus norvegicus. As to the kind of experiment: Compound was tested for the biliary recovery dose in rats. In a few lines: as §1
The subject of assay [5] is Rattus norvegicus. As to the kind of experiment: Serum concentration at 60 min after iv administration in bile duct cannulated rat. The procedure, abridged:
as §1

Assay [6] deals with Rattus norvegicus. As to the kind of experiment: Serum concentration at 5 min after iv administration in bile duct cannulated rat. The procedure, abridged:
as §1

*1 amine or outer side, *2 acyl side, *3 side chain or, on linkers, in order; H or OH if unused. Where a SMILES comes first, the peptide text is derived from it. [ ]: non-standard residue; d: D form. The star is where a group is joined. ξ: configuration not given here. X1 = CC(C)C[C@H](N[*:1])[C@@H](O)C[C@H](C(=O)[*:2])C(C)C; NH(2-picolyl-N-oxide) = [O-][n+]1ccccc1CN*; NMeH = CN[C@@H](Cc1c[nH]cn1)C(=O)O; NHCH2(2-pyridyl) = c1ccc(CN*)nc1; X2 = CC(=O)NC1C(N*)OC(CO)C(O)C1O; Ile(3ξ) = CCC(C)[C@H](N)C(=O)O; NHC(CH2OH)3 = OCC(CO)(CO)N*; X3 = OCC1OC(N*)C(O)C(O)C1O; Boc = CC(C)(C)OC(=O)*; CO = O=C([*:1])[*:2]

Turning to `CCC(C)[C@H](NC(=O)[C@@H](C[C@H](O)[C@H](CC(C)C)NC(=O)[C@H](Cc1c[nH]cn1)N(C)C(=O)[C@H](Cc1ccccc1)NC(=O)[C@@H]1CCCN1C(=O)[C@H](CC(=O)NC1OC(CO)C(O)C(O)C1NC(C)=O)NC(=O)OC(C)(C)C)C(C)C)C(=O)NCc1cccc[n+]1[O-]` (stereo partly specified) (Boc-D(X2)PF[NMeH][X1][Ile(3ξ)]-{NH(2-picolyl-N-oxide)}), the Serum concentration was determined as 158 nM in the assay with Rattus norvegicus [1] and 2580 nM in the assay on Rattus norvegicus [2]. Moreover, the figures for the Recovery in the assay filed under Rattus norvegicus [3] and in the assay listed under Rattus norvegicus [4] were 67% and 33%, respectively.

Take `CCC(C)[C@H](NC(=O)[C@@H](C[C@H](O)[C@H](CC(C)C)NC(=O)[C@H](Cc1c[nH]cn1)N(C)C(=O)[C@H](Cc1ccccc1)NC(=O)[C@@H]1CCCN1C(=O)[C@H](CC(=O)NC1OC(CO)C(O)C(O)C1NC(C)=O)NC(=O)OC(C)(C)C)C(C)C)C(=O)NCc1ccccn1` (stereo partly specified) (Boc-D(X2)PF[NMeH][X1][Ile(3ξ)]-{NHCH2(2-pyridyl)}): the Serum concentration with Rattus norvegicus [5] came out at 20 nM; in the assay on Rattus norvegicus [2], 1790 nM. Moreover, the results for the Recovery in the assay listed under Rattus norvegicus [3] and in the assay filed under Rattus norvegicus [4] were 24% and 76%, respectively.

With `CCC(C)[C@H](NC(=O)[C@@H](C[C@H](O)[C@H](CC(C)C)NC(=O)[C@H](Cc1c[nH]cn1)N(C)C(=O)[C@H](Cc1ccccc1)NC(=O)[C@@H]1CCCN1C(=O)[C@H](CC(=O)NC1OC(CO)C(O)C(O)C1O)NC(=O)OC(C)(C)C)C(C)C)C(=O)NCc1ccccn1` (stereo partly specified) (Boc-D(X3)PF[NMeH][X1][Ile(3ξ)]-{NHCH2(2-pyridyl)}), the Serum concentration with Rattus norvegicus [1] was 39 nM; in the assay on Rattus norvegicus [2], 2190 nM. The Recovery came to 35% in the assay filed under Rattus norvegicus [3] and 65% in the assay listed under Rattus norvegicus [4].

On to `CCC(C)[C@H](NC(=O)[C@@H](C[C@H](O)[C@H](CC(C)C)NC(=O)[C@H](Cc1c[nH]cn1)N(C)C(=O)[C@H](Cc1ccccc1)NC(=O)[C@@H]1CCCN1C(=O)NC(CO)(CO)CO)C(C)C)C(=O)NCc1cccc[n+]1[O-]` (stereo partly specified) ({NHC(CH2OH)3-CO}-PF[NMeH][X1][Ile(3ξ)]-{NH(2-picolyl-N-oxide)}), for which the Serum concentration worked out at 1100 nM with Rattus norvegicus [6] and 15 nM in the assay on Rattus norvegicus [5]. The Recovery came to 17% in the assay listed under Rattus norvegicus [3] and 83% in the assay filed under Rattus norvegicus [4].

For the origin of these results see ChEMBL document CHEMBL1125781, “Peptide to glycopeptide: glycosylated oligopeptide renin inhibitors with attenuated in vivo clearance properties” (J Med Chem, 1991).
